Measured values reported in ChEMBL document CHEMBL5104125, “Copper chelating cyclic peptidomimetic inhibits Aβ fibrillogenesis” (RSC Med Chem, 2022).
The source made the active and inactive calls. The calls are words filed in the database; no cut-off is given here. Where a SMILES comes first, the peptide text is derived from it. [ ]: non-standard residue; d: D form. The star is where a group is joined. X1 = CCN(CC)c1ccc2c(-c3ccc(C(=O)*)cc3)c3ccc(N(CC)CC)cc3[o+]c2c1; Sar = CNCC(=O)O

Legend:
[1] = Drug uptake in mouse Neuro2a cells assessed as drug co-localization in cell at 100 uM in presence of MA.beta-RhB by confocal microscopy; format: ADME, cell-based; conditions: n2a
Method in brief: (§1)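 Neuro2a cells treated with fluorescein- or Rhodamine B-labelled peptide at 100 μM, alone or together. Green and red fluorescence imaged in bright and dark field at 20×. Co-localization checked by confocal imaging at 63×, with green and red channels captured separately and then merged.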

[2] = Cytotoxicity against mouse Neuro2a cells assessed as reduction in cell viability by MTT assay; format: toxicity, cell-based, N2a
Method in brief: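 Neuro2a mouse neuronal cells treated with fluorescently labelled peptides; viability read by MTT after 24 h. IC50 calculated from linear regression of viability versus concentration.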

Homo sapiens [3] = organism: Homo sapiens; experiment: Binding affinity to Rhodamine B labelled amyloid beta (9-21 residues) (unknown origin) assessed as increase in fluorescence intensity of Rhodamine B at 20 uM incubated for 24 hrs by FRET analysis (Rvb= 601 nm)
Method in brief: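 FRET between fluorescein-labelled cyclic peptide (donor) and Rhodamine B-labelled Aβ9-21 model peptide (acceptor), mixed 1:1, ~20 μM each in PBS (50 mM, pH 7.4), incubated 24 h at 37 °C. Donor and mixture excited at 492 nm, acceptor alone at 567 nm; emission spectra recorded. Representative of several independent repeats.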

[4] = Drug uptake in mouse Neuro2a cells assessed as drug internalization in cell membrane at 100 uM by confocal microscopy; format: ADME; conditions: n2a; method in brief: as §1
[5] = molecular target: Amyloid-beta precursor protein (Homo sapiens) (UniProt P05067); experiment: Inhibition of amyloid beta (1 to 40) (unknown origin) aggregation at 2 M incubated for 6 days by thioflavin S based fluorescence analysis relative to control; conditions: time 6.0 day
Method in brief: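 Aβ1-40 (40 μM) co-incubated with 0.5-, 1- or 2-fold molar excess of peptide in PBS pH 7.4 at 37 °C for six days; ThT fluorescence monitored over time. Experiment done thrice, with two sets per solution and three readings per set.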

[6] = molecular target: Amyloid-beta precursor protein (Homo sapiens) (UniProt P05067); experiment: Inhibition of amyloid beta (1 to 40) (unknown origin) aggregation at 1 M incubated for 6 days by thioflavin S based fluorescence analysis relative to control; conditions: time 6.0 day
[7] = molecular target: Amyloid-beta precursor protein (Homo sapiens) (UniProt P05067); experiment: Inhibition of amyloid beta (1 to 40) (unknown origin) aggregation at 0.5 M incubated for 6 days by thioflavin S based fluorescence analysis relative to control; conditions: time 6.0 day
[8] = molecular target: Amyloid-beta precursor protein (Homo sapiens) (UniProt P05067); experiment: Inhibition of amyloid beta (1 to 40) (unknown origin) aggregation assessed as reduction in fibrillar assembly at 2 M incubated for 6 days by TEM analysis; conditions: time 6.0 day
Method in brief: (§2)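 Aβ1-40 (40 μM) co-incubated with 2-fold molar excess of peptide in PBS pH 7.4 at 37 °C for six days. TEM images (200 nm scale) and Congo red-stained birefringence images (20 μm scale) captured.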

[9] = molecular target: Amyloid-beta precursor protein (Homo sapiens) (UniProt P05067); experiment: Inhibition of amyloid beta (1 to 40) (unknown origin) aggregation assessed as reduction in beta sheet conformation at 2 M incubated for 6 days by FTIR analysis; conditions: time 6.0 day
[10] = molecular target: Amyloid-beta precursor protein (Homo sapiens) (UniProt P05067); experiment: Inhibition of amyloid beta (1 to 40) (unknown origin) aggregation assessed as bright green-gold birefringence at 2 M incubated for 6 days by Congo-red staining based image analysis; conditions: time 6.0 day; method in brief: as §2
[11] = molecular target: Amyloid-beta precursor protein (Homo sapiens) (UniProt P05067); experiment: Inhibition of amyloid beta (1 to 40) (unknown origin) aggregation assessed as reduction in beta sheet conformation at 2 M incubated for 6 days by circular dichroism analysis; conditions: time 6.0 day
[12] = Metal chelating activity assessed as compound-Zn2+ complex formation by measuring red shift at 2:1 ratio in presence of ZnCl2 by UV-Vis spectra analysis (Rvb= 264 nm)
[13] = molecular target: Amyloid-beta precursor protein (Homo sapiens) (UniProt P05067); experiment: Inhibition of Cu2+ induced amyloid beta (1 to 40) (unknown origin) aggregation assessed as reduction in fibrils at 80 uM incubated for 36 hrs in presence of CuSO4 by thioflavin S based fluorescence analysis; conditions: in the assay text read “thioflavin T” for “thioflavin S”
Method in brief: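 Aβ1-40 (40 μM) with CuSO4 (40 μM) and test peptide (80 μM) in PBS pH 7.4, 37 °C, 36 h. ThT fluorescence read at ex 440 nm / em 485 nm, with ThT-plus-PBS reference subtracted. Mean of three independent experiments ± SD.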

Lipid bilayer = experiment: Inhibition of membrane destabilization in carboxyfluorescein dye entrapped large unilamellar vesicle assessed as decrease in amyloid beta (1-40) induced carboxyfluorescein leakage upto 48 hrs by TEM analysis; conditions: in the assay text read “by fluorescence analysis” for “by TEM analysis”
Method in brief: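 Carboxyfluorescein-loaded LUVs in PBS (50 mM) exposed to pre-incubated Aβ1-40 alone or Aβ1-40 with peptide (1:2). Final lipid 50 μM, Aβ1-40 2.5 μM (peptide:lipid 1:20), 37 °C. Dye leakage measured by fluorescence at intervals from 1 to 48 h; untreated LUV as control.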

[14] = Metal chelating activity assessed as compound-Cu2+ complex formation by measuring red shift at 2:1 ratio in presence of CuSO4 by UV-Vis spectra analysis (Rvb= 264 nm)
Homo sapiens [15] = organism: Homo sapiens; experiment: Metal chelating activity assessed as extraction of Cu2+ from amyloid beta (1 to 40) (unknown origin)-Cu2+ complex by measuring fluorescence of Tyr10 at 80 uM incubated for 36 hrs by tyrosine intrinsic fluorescence assay
Method in brief: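 Aβ1-40 (40 μM) in PBS (50 mM, pH 7.4), with Cu2+ added at 40 μM, then peptide at 80 μM (1:1:2). Tyr10 intrinsic fluorescence emission read at 308 nm and expressed as normalized fluorescence intensity.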

[16] = Metal chelating activity assessed as compound-Zn2+ complex formation by measuring red shift at 1:1 ratio in presence of ZnCl2 by UV-Vis spectra analysis (Rvb= 265 nm)
[17] = molecular target: Amyloid-beta precursor protein (Homo sapiens) (UniProt P05067); experiment: Inhibition of amyloid beta (1 to 40) (unknown origin) aggregation assessed as increase in size of off-target aggregated species at 80 uM incubated upto 24 hr by DLS analysis
Method in brief: (§3)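 Aβ1-40 (40 μM) alone or with 2 equivalents of peptide, incubated at pH 7.4, 37 °C. DLS size distribution and TEM morphology (500 nm scale) recorded at 1, 6, 12 and 24 h.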

[18] = Metal chelating activity assessed as compound-Cu2+ complex formation by measuring deviation in g values at 1 to 2 M in presence of CuSO4 by electron spin resonance analysis; conditions: dose 1-2 M
Method in brief: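 ESR spectra recorded at room temperature on Cu2+ solution (5 mM) alone and with 1- or 2-fold molar ratio of peptide; g values read.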

[19] = Metal chelating activity assessed as compound-Cu2+ complex formation by measuring exothermic event at 50 uM in presence of CuSO4 by isothermal titration calorimetry assay
Method in brief: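 ITC at 27 °C in 20 mM Tris-HCl pH 7.4. Metal solution (1.5 mM) in the syringe was titrated into peptide (50 μM) in the cell over 30 injections. Heats of dilution of metal into buffer were subtracted. ΔH, ΔS, K and n were fitted with a sequential two-site binding model.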

[20] = molecular target: Amyloid-beta precursor protein (Homo sapiens) (UniProt P05067); experiment: Inhibition of amyloid beta (1 to 40) (unknown origin) aggregation assessed as off-pathway aggregated species at 80 uM incubated upto 24 hr by TEM analysis; conditions: TDE = time-dependent effect; method in brief: as §3
[21] = Metal chelating activity assessed as compound-Cu2+ complex formation by measuring red shift at 1:1 ratio in presence of CuSO4 by UV-Vis spectra analysis (Rvb= 265 nm)
[22] = molecular target: Amyloid-beta precursor protein (Homo sapiens) (UniProt P05067); experiment: Inhibition of Cu2+ induced amyloid beta (1 to 40) (unknown origin) aggregation assessed as disapperance of fibrillar assembly at 80 uM incubated for 36 hrs by TEM analysis
Method in brief: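 Aβ1-40 (40 μM) incubated with CuSO4 (40 μM) and test peptide (80 μM) in PBS pH 7.4 at 37 °C for 36 h, then imaged by TEM. Representative image from several repeats.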

[23] = Drug uptake in mouse Neuro2a cells assessed as drug internalization in cytoplasm at 100 uM by confocal microscopy; format: ADME; conditions: n2a; method in brief: as §1
[24] = Drug uptake in mouse Neuro2a cells assessed as drug co-localization in cell at 100 uM in presence of PA19fCP-FI by confocal microscopy; format: ADME, cell-based; conditions: n2a; method in brief: as §1

Sequence of Amyloid-beta precursor protein (Homo sapiens) (P05067 whole entry): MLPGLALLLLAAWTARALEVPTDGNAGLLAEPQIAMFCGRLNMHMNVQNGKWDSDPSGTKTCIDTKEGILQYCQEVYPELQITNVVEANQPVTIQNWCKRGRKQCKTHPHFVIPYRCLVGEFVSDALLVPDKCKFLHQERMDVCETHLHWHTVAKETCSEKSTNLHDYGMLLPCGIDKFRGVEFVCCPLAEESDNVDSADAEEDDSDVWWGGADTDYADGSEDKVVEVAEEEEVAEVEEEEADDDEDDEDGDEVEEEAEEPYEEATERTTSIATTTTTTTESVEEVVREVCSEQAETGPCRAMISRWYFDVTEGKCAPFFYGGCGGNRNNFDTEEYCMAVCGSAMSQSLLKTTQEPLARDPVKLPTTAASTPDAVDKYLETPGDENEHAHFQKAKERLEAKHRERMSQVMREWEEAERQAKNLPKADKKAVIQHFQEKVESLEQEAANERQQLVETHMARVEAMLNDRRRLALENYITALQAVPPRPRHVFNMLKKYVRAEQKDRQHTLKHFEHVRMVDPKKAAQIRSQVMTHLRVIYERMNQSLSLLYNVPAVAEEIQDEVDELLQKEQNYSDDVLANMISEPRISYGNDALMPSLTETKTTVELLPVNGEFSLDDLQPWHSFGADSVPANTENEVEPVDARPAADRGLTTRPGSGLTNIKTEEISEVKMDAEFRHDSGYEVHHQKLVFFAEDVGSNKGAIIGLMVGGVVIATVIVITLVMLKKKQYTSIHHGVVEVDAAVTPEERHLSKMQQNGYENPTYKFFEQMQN

inhibition [5] [%]	inhibition [6] [%]	inhibition [7] [%]	inhibition [8]	inhibition [9] [%]	inhibition [10]	inhibition [11] [%]	Compound	IC50 [2] [µM]	other results
–	–	–	–	–	–	–	CC(C)C[C@@H]1NC(=O)[C@H](CCCCNC(=O)c2ccccn2)NC(=O)[C@H](CCCCNC(=S)Nc2ccc(-c3c4ccc(=O)cc-4oc4cc(O)ccc34)c(C(=O)O)c2)NC(=O)[C@H](CCC(N)=O)NC(=O)[C@H](C)NC(=O)[C@H](Cc2ccccc2)NC(=O)[C@@H](Cc2ccccc2)NC(=O)[C@H](C(C)C)NC1=O	200	Drug uptake [1]: Active; OD (Homo sapiens [3]): 604 nm; Drug uptake [4]: Active
27.2	15.1	7.9	–	–	–	–	CC(=O)N[C@@H](CCCCN)C(=O)N[C@@H](CC(C)C)C(=O)N[C@H](C(=O)N[C@H](Cc1ccccc1)C(=O)N[C@@H](Cc1ccccc1)C(=O)N[C@@H](C)C(=O)N[C@@H](CCC(N)=O)C(=O)O)C(C)C	–	–
73.7	47.9	25.2	Active	74	Active	74	CC(C)C[C@@H]1NC(=O)[C@H](CCCCN)NC(=O)[C@H](CCC(N)=O)NC(=O)[C@H](C)NC(=O)[C@H](Cc2ccccc2)NC(=O)[C@@H](Cc2ccccc2)NC(=O)[C@H](C(C)C)NC1=O	–	–
85.6	52.6	32.4	Active	85	Active	85	CC(C)C[C@@H]1NC(=O)[C@H](CCCCNC(=O)c2ccccn2)NC(=O)[C@H](CCC(N)=O)NC(=O)[C@H](C)NC(=O)[C@H](Cc2ccccc2)NC(=O)[C@@H](Cc2ccccc2)NC(=O)[C@H](C(C)C)NC1=O	–	OD [12]: 267 nm; inhibition [13]: Active; inhibition (Lipid bilayer): Active; OD [14]: 270 nm; Activity (Homo sapiens [15]): 84.3%; OD [16]: 268 nm; inhibition [17]: Active; Activity [18]: Active; Activity [19]: Active; inhibition [20]: Tde; OD [21]: 271 nm; inhibition [22]: Active
–	–	–	–	–	–	–	CCN(CC)c1ccc2c(-c3ccc(C(=O)N(C)CC(=O)NCC(=O)N[C@@H](Cc4ccc(O)cc4)C(=O)N[C@@H](CCC(=O)O)C(=O)N[C@H](C(=O)N[C@@H](Cc4c[nH]cn4)C(=O)N[C@@H](Cc4c[nH]cn4)C(=O)N[C@@H](CCC(N)=O)C(=O)N[C@@H](CCCCN)C(=O)N[C@@H](CC(C)C)C(=O)N[C@H](C(=O)N[C@@H](Cc4ccccc4)C(=O)N[C@@H](Cc4ccccc4)C(=O)N[C@@H](C)C(=O)NCC(N)=O)C(C)C)C(C)C)cc3)c3ccc(N(CC)CC)cc3[o+]c2c1 (X1-[Sar]GYEVHHQKLVFFAG-NH2)	150	Drug uptake [23]: Active; Drug uptake [24]: Active
